In ChEMBL document CHEMBL4513216, “Probing the Open Global Health Chemical Diversity Library for Multistage-Active Starting Points for Next-Generation Antimalarials” (ACS Infect Dis, 2020):

Experiment: Toxicity liver stage against HepG2, at 10uM
Type: cell-based
Parameters: test concentration 10 uM, cell line HepG2-A16-CD81EGFP
Conditions: human, HepG2-A16-CD81EGFP cells; read-out: INHIBITION
In short: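 Uninfected HepG2-A16-CD81EGFP cells, 3 × 10^3 per well, 1536-well, plated on prespotted compound at 10 μM final, parasite-free screening media added to match infected plates; puromycin 10 μM positive, DMSO 0.5% negative; run in parallel with 48 h PbLuc assay at 37 °C, 5% CO2; viability by CellTiter-Glo luminescence, normalized to controls.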

Compound	cytotoxicity at 10 µM [%]
CC(=O)N[C@H](C)c1c(-c2ccc(Cl)cc2)noc1C(=O)O	3.29
NC(=O)CN1C(=O)CO[C@H]2CN(Cc3ccc(C(F)(F)F)cc3)C[C@H]21	0.523
O=C(Nc1ccccc1)[C@H]1CN2CCC1C[C@@H]2Cn1cc(CO)nn1 (stereo partly drawn)	-2.42
CC(=O)N1N=C(c2ccccc2)OC1C(=O)NCCOc1ccccc1 (stereo not drawn)	-2.86
CNC(=O)c1cc(-c2ccccc2OC)[nH]n1	-2.77
CCOC(=O)[C@@H]1[C@@H](O)C(=O)N(C)C12CCN(C(=O)OC)CC2	1.97
Cn1c(-c2cccs2)nn(CCNS(=O)(=O)c2ccccc2Cl)c1=O	-9.48
Cc1cccc(OC2CCN(C(=O)Cn3ccc4ccccc43)CC2)n1	1.53
Cc1nsc(C(=O)NCCc2cccs2)n1	-2.67
O=S(=O)(Nc1cnn(C2CCOCC2)c1)c1ccc(Br)cc1	5.05
CCN(C)C1COC2(CCN(C(=O)c3ccc4[nH]ccc4c3)CC2)C1 (stereo not drawn)	-5.96
CCN1C(=O)C(c2ccccc2)CC12CCN(c1ncccn1)CC2 (stereo not drawn)	1.11
COCCC(=O)N1Cc2[nH]nc(COc3cccnc3)c2C1	-2.97
c1cncc(CN2CCC3(CCCN(c4nncs4)C3)C2)c1 (stereo not drawn)	-144
Cc1cncc(C(=O)NCC2COCc3c(C)nnn3C2)c1 (stereo not drawn)	-2.03
CC(C)CN1CCC2(CC(C(=O)NCc3cccnc3)=NO2)C1 (stereo not drawn)	-5.99
COc1ccc(C)cc1S(=O)(=O)NCCC(O)c1ccccc1 (stereo not drawn)	0.197
CCOc1ccc(N2CCCN=C2NC(=O)c2ccccc2C)cc1	-6.69
O=C(Cc1ccccc1F)N1CCC[C@@H]1Cn1c(=O)oc2ccccc21	2.69
Cc1cc(C)nc(N2CCOC(C)(C(=O)N(C)C)C2)n1 (stereo not drawn)	-3.04
Cc1csc(C(Cc2ccsc2)NC(=O)C2CCN(S(C)(=O)=O)CC2)n1 (stereo not drawn)	-18
CN(C)CCOc1cc(NC(=O)COCC(F)(F)F)ccn1	-2.29
CCC(C)C(=O)NCc1ccn(-c2ccc(F)cc2)n1 (stereo not drawn)	-2.42

Compound	cytotoxicity at 10 µM [%]
CCc1nnsc1C(=O)NCCCC(CC)(CC)C1OCCO1	5.95
CCC(=O)N(C)Cc1cccc(OC(C)C)c1	12.8
CCN(CC1CCOC1)S(=O)(=O)Cc1ccccc1Cl (stereo not drawn)	-0.768
COc1ccc(Cl)cc1NCC(=O)N(Cc1ccccn1)C1CC1	8.13
Cc1noc(C(C)N2CCN(CCc3ccncc3)CC2)n1 (stereo not drawn)	2.67
Cc1noc(C)c1C(C)NC(=O)N1CCCN(C(=O)c2ccsc2)CC1 (stereo not drawn)	-0.77
CC(C)CC(=O)N1CCC2(CC1)OCCO2	4.37
O=C(Cc1cccnc1)NCCSc1ccccc1F	-6.45
CC(C)CNC(=O)COc1cccc[n+]1[O-]	-8.35
CCN(CCO)C(=O)Nc1ccc(OCCOC)nc1	-5.71
COc1ccccc1CNC(Cn1cncn1)c1ccccc1 (stereo not drawn)	-6.1
Cc1ccoc1C(=O)N1CCOC2(CCCC2)C1	-4.55
N#Cc1cn(CCCN2CCc3ccccc32)c(=O)[nH]c1=O	6.48
c1ccc(C(c2ccccc2)N2CCN(CCn3cncn3)CC2)cc1	-7.72
Cc1cnn(C2CN(CC(=O)NCC3(c4ccccc4)CCC3)C2)c1	-4.2
CCOC(=O)C1CCN(Cc2c(O)ccc3oc4c(c23)CCCC4)CC1	-1.2
NC(=O)CCCNC(=O)Cc1cccc(I)c1	-3.71
Cc1nn(C)c(N(C)C)c1CNC(C)c1cccnc1 (stereo not drawn)	-2.8
C1CC(c2noc(C3CC3)n2)CN(CCOCC2CC2)C1 (stereo not drawn)	-8.91
Cc1nc(C(=O)NCc2ccc(N3CCNC(=O)C3)c(F)c2)cs1	-0.0162
OCC1(NCc2cnc(-c3ccsc3)s2)CCOCC1	-3.1
Cc1ccc(OCCC(=O)N(C)CCC#N)cc1C	6.5
COCc1csc(NC(=O)NCc2ccc(C)s2)n1	2.44

Compound	cytotoxicity at 10 µM [%]
CN(C)C(=O)C(C)(C)c1ccc2c(c1)OCCO2	-1.52
O=C(c1cc[nH]c(=O)c1)N1CCn2c(nnc2-c2ccccc2)C1	-4.71
O=C(Nc1ccccc1-c1cccs1)N1CCOCC1	-5.01
Cn1cc(CNC(=O)C2CCCN(Cc3cccc(F)c3)C2)cn1 (stereo not drawn)	3.44
COCCOc1ccc(CNc2nc3ccccc3o2)cn1	7.45
CCOc1ccc(S(=O)(=O)C(C)C(=O)Nc2cc(C)no2)cc1 (stereo not drawn)	5.07
N#Cc1ccc(CN2CCNC(=O)C2c2cccs2)cc1 (stereo not drawn)	-2.89
CC(=O)N1CCN(C(C)c2ccc(Br)cc2)CC1 (stereo not drawn)	-5.63
O=S(=O)(Cc1ccc(F)c(Cl)c1)NCCOc1cccnc1	-49.9
CC(Cn1cccn1)NC(=O)NCCCN1CCc2ccccc2C1 (stereo not drawn)	-3.08
COc1ccc(CNCCn2c(C)nc3ccccc32)cc1O	-3.51
CC(C)CNC(=O)CCN1C(=O)CCc2cc(F)ccc21	8.17
CCCc1noc(CCC(=O)NC(C)c2nnc3n2CCCCC3)n1 (stereo not drawn)	4.05
Cc1ccn(-c2ccccc2NCc2cccnc2C)n1	1.34
Cc1csc(CNC(=O)NC2CCN(c3ncccn3)CC2)n1	-10.6
Cc1nc(CC(=O)N2CCCN(c3ccc(C#N)cc3)CC2)cs1	2.37
Cc1cnn(C2CCCN(C(=O)c3cc(C)sc3C)C2)c1 (stereo not drawn)	-1.4
O=C(C1CCC1)N1CCCC1c1nnc2n1CCCCC2 (stereo not drawn)	1.26
O=C(CCn1ccccc1=O)N1CCCC(COc2ccc(F)cc2)C1 (stereo not drawn)	-4.19
O=C1CCC(C(=O)N2CCOC(Cc3ccc(F)cc3)C2)=NN1 (stereo not drawn)	-6.26
CC(=O)NCC(=O)N1CCCC2(CCC(=O)N(CCc3c[nH]cn3)C2)C1 (stereo not drawn)	2.77
CC(C)(C)c1cc(=O)[nH]c(-c2ccccc2CN2CCC[C@@H](O)C2)n1	-43.3
CN1C(=O)CC(C(=O)O)C12CCN(c1ccc3c(n1)CCCC3)CC2 (stereo not drawn)	2.78

Compound	cytotoxicity at 10 µM [%]
CCCN(Cc1nc(-c2ccc(F)c(OC)c2)oc1C)CC1CCCO1 (stereo not drawn)	-1.03
COCCN(CC1CCCN(C2Cc3ccccc3C2)C1)C(=O)COC (stereo not drawn)	-5.98
O=C1NC(C(=O)NCc2cccnc2Oc2ccccc2F)CO1 (stereo not drawn)	8.99
CCC1CN(Cc2nnc(C(C)C)o2)CCC(=O)N1Cc1ccccc1 (stereo not drawn)	3.33
O=C(c1ccccn1)N1CCc2c(nc(-c3ccncc3)[nH]c2=O)C1	2.99
COCCC(=O)N1CCCC2(CCC(=O)N(CCc3c[nH]cn3)C2)C1 (stereo not drawn)	-3.76
CCCN1CC2(CCN(c3cc(C4CC4)ncn3)CC2)CC1C(=O)O (stereo not drawn)	-9.88
Cc1ccccc1CN1CCNC(=O)C1CC(=O)NCC1CCCCC1 (stereo not drawn)	-8.77
CCn1cc(CNC2CCN(c3cccc(C)c3C)CC2)cn1	-9.99
COc1cccc(C2CCCN2C(=O)CC2=CSC3=NCCCN23)c1 (stereo not drawn)	-0.277
Cc1ccc(O)c(-c2cc(NCCO)nc3[nH]ccc23)c1	14.1
COc1cccc(CCn2ccnc2-c2cn(C3CCNCC3)nn2)c1	-7.23
COCc1ccc(C(=O)N2CCC(Oc3ccccc3)(C(=O)O)CC2)o1	0.871
CCc1cnc(C)nc1NC(CC)c1ncnn1CC (stereo not drawn)	-10.2
COc1cc(CN2CCCC23CCN(c2ccccn2)CC3)ccc1F	-11.5
O=C(Nc1cc(F)ccc1OCC1CCCO1)NC1CC1 (stereo not drawn)	0.043
COc1ccc(C(=O)N2CCCC2c2cnn(C)c2)cn1 (stereo not drawn)	-3.63
O=C(CS(=O)(=O)Cc1cc(Cl)c2c(c1)OCO2)N1CCCCCC1	-2.8
N#Cc1cccc(CN2CCCC2Cn2cccn2)c1 (stereo not drawn)	-2.78
Cc1ccc(C(O)CNC(=O)Nc2cc(C)nn2C)cc1 (stereo not drawn)	-13.3
O=C(N1CCOCC1)N1CCN(CC(O)c2ccc(F)cc2)CC1 (stereo not drawn)	-2.42
Cc1cc(CN(C)C(=O)c2ccc(Cl)c(N3CCCC3=O)c2)no1	-14.5
CCOc1ccnc(N2CCN(C(=O)c3cn[nH]c3C)CC2)n1	3.54

Compound	cytotoxicity at 10 µM [%]
CC(NC(=O)NCCCO)c1ccc2c(c1)NC(=O)CO2 (stereo not drawn)	-3.05
Cc1ccc(-c2noc(CN3CCc4nn(C)c(=O)cc4C3)n2)cc1	-8.78
Cc1noc(C(C)C)c1C(=O)NCCCN1CCC(C)CC1	-15.9
Cc1cnn(CC2CCCN2CC(=O)Nc2nccs2)c1 (stereo not drawn)	-4.34
Cc1ccc(S(C)(=O)=O)cc1C(=O)N1CCCC(n2cncn2)C1 (stereo not drawn)	-8.21
CCN(Cc1ccco1)C(=O)Nc1cc(C(F)(F)F)c[nH]c1=O	-2.6
CCC(CO)NCc1ccc(-c2ccc(Br)cc2)o1 (stereo not drawn)	-5
Cc1ccc(CN(CCCN2CCOCC2)Cc2cnc(C)n2C)o1	-24
CCc1ccc(CN2CC[C@H]3C[C@H](c4nnc(C)[nH]4)O[C@@H]3C2)o1	-8.51
O=C(O)c1cc2c(nc1N1CCOCC1)CCN(C1CCOC1)CC2 (stereo not drawn)	6.68
COc1ncccc1CN1CCc2[nH]nc(C(=O)N3CCCC3C)c2C1 (stereo not drawn)	-4.4
CN(C)c1ncnc2c1CCN(Cc1nccs1)CC2	6.1
CCN(C)c1ncnc2c1CCN(C(=O)COC)CC2	1.75
c1cnc(NCc2nnn3c2CN(Cc2ccco2)CCC3)nc1	9.08
C1CC(CO[C@@H]2CC[C@H]3[C@H]2OCCN3CC2CC2)CCO1	11.4
O=C(c1ccc(F)cc1)N1CC[C@H]2[C@H]1CCN2CC1CC1	-1.92
CCOC1CC2(CCN(Cc3nccn3C)CC2)C1	-144
O=C(C1CC1)N1CC2(CCNCC2)c2cc(F)ccc21	0.317
COCC(=O)N1CCCC2(CCN(CCN3CCCC3)CC2)C1	4.71
CC(=O)N1CCC2(CCN(Cc3cccc(F)c3)CC2)CC1	-5.46
Cc1ccc(N2CCO[C@H]3CN(Cc4cccnc4)C[C@H]32)nn1	-81.3
